{
  "source": "ChEMBL document CHEMBL5150070",
  "about": "“Tricyclic SpiroLactams Kill Mycobacteria In Vitro and In Vivo by Inhibiting Type II NADH Dehydrogenases” (J Med Chem, 2022)",
  "key": {"[1]": {"test": "Toxicity in noninfected zebrafish larvae assessed as toxic effect", "design": "species or system Danio rerio", "conditions": "in vivo"}, "Escherichia coli": {"tested_on": "Escherichia coli", "test": "Antibiotic activity against Escherichia coli BW25113 assessed as reduction in bacterial cell growth by measuring resazurin reduction incubated for 6 days by fluorescence microplate based assay", "assay_type": "functional", "conditions": "BW25113, 144 h, time 6 day", "in_short": "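E. coli BW25113, E. coli ΔtolC and S. aureus SH1000 were cultured and tested in cation-adjusted Mueller Hinton II broth. Viability was read by adding resazurin and measuring resorufin fluorescence at Ex 530 nm / Em 590 nm.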"}, "[2]": {"tested_on": "Mycobacterium tuberculosis", "test": "Antimycobacterial activity against Mycobacterium tuberculosis H37Rv infected in human A-THP1 macrophages assessed as viability of infected macrophages incubated for 96 hrs by fluorescence microplate assay", "assay_type": "functional, organism-based", "in_short": "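THP-1 cells differentiated with 50 ng/mL PMA for 72 h, infected with log-phase H37Rv (MOI 10, 2 h), and extracellular bacteria killed with 50 µg/mL amikacin for 1 h. Cells detached and seeded at 5×10⁵/mL in RPMI-10% FBS with PMA onto pre-dispensed compound, 96 h at 37°C, 5% CO₂. Macrophage viability by 0.05% resazurin fluorescence.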"}, "[3]": {"tested_on": "Mycobacterium tuberculosis", "test": "Bactericidal activity against Non-replicating Mycobacterium tuberculosis ss18b-lux model assessed as decrease in luminescence at 10 to 10000 nM", "assay_type": "functional, organism-based", "conditions": "dose 10-10000 nM, TDE = time-dependent effect", "in_short": "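Non-replicating streptomycin-starved 18b-lux (14-day starvation) diluted to OD600 0.15 in white 96-well plates with compound and incubated at 37°C. Luminescence read on days 1, 2, 5 and 7 and expressed relative to no-antibiotic controls (n ≥ 3).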"}, "[4]": {"tested_on": "Mycobacterium tuberculosis", "test": "Bactericidal activity against replicating Mycobacterium tuberculosis H37Rv assessed as reduction in colony forming unit measured at 2 to 4 times of MIC after 1 to 2 weeks", "assay_type": "functional", "conditions": "time 1-2 weeks", "in_short": "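Mid-log H37Rv in 7H9-GTy-OADC diluted to OD600 0.02 (~1×10⁶ cfu/mL) and exposed to compound in 96-well replica plates for 1 or 2 weeks. For the 3 lowest concentrations without visible growth, serial 10-fold dilutions plated on 7H11-OADC and cfu counted over 6 weeks at 37°C. Four independent experiments; log10 cfu/mL ± SD.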"}, "[5]": {"test": "Octanol/PBS partition coefficient, logD of compound at pH 7.4 measured after 2 hrs by shake flask method", "assay_type": "physicochemical", "conditions": "octanol/water, pH 7.4, 2 h", "in_short": "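A 10 mM DMSO stock was diluted 50-fold into 1:1 octanol:PBS pH 7.4 and shaken gently for 2 h at room temperature. Each phase was diluted 50-fold in MeOH and quantified by LC-MS/MS. LogD = log of the octanol/PBS concentration ratio from mass signals. Run in triplicate.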"}},
  "note": "pIC50: −log10 of the molar value.",
  "data": [
    {"smiles": "CC(C)[C@H]1CO[C@]23CCN(Cc4ccc(C(F)(F)F)cc4)C[C@H]2CCC(=O)N13", "values": [
      {"measurement": "Activity", "setting": "[1]", "result": "Non-Toxic"},
      {"measurement": "MIC", "setting": "Escherichia coli", "result": "> 100", "unit": "µM"},
      {"measurement": "pIC50", "setting": "[2]", "result": 6.34},
      {"measurement": "Activity", "setting": "[3]", "result": "Tde"},
      {"measurement": "Activity", "setting": "[4]", "result": 0.8, "unit": "log10CFU"},
      {"measurement": "logD", "setting": "[5]", "result": 3.4}
    ]}
  ]
}
